In ChEMBL document CHEMBL3860044, “The Rational Design, Synthesis, and Antimicrobial Properties of Thiophene Derivatives That Inhibit Bacterial Histidine Kinases” (J Med Chem, 2016) one finds inhibition data, which are given here for one compound.

Activity calls are given as the source filed them. No cut-off for these calls is given here.

The test concerns Bacillus subtilis. The test is described as follows: Inhibition of Bacillus subtilis cytoplasmic Walk CA domain (204 to 612 residues) autophosphorylation at 1 mM preincubated for 5 mins followed by [gamma-32P] ATP addition measured after 3 mins by SDS-PAGE based phosphor imaging method. The essentials: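 Screen used cytoplasmic WalK fragments. 2 µM kinase in Epps buffer pH 8.5 with 20 mM MgCl2, 0.1 mM EDTA and 5% glycerol. Compound at 1 mM final in 10% DMSO, added 5 min before ATP (1 mM final including [γ-32P]ATP). Stopped with SDS loading buffer, run on SDS-PAGE, read by phosphorimaging.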

Regarding `O=[N+]([O-])c1ccc(-c2ccccc2O)s1`, the inhibition entry was “Active”.
